Where “and” joins values, the source holds several entries; their conditions need not be identical. Equal values may be shown once.

The results in this text go back to PubChem BioAssay AID743061 (The Scripps Research Institute Molecular Screening Center, 2013).

For this assay, the target named is Methionine--tRNA ligase, mitochondrial (Homo sapiens) (UniProt Q96GW9). Nature of the assay: human mtMetRS tRNA charging inhibition – biochemical, radioactivity, round 1, selectivity assay for T. brucei MetRS inhibitor project, late-stage follow-up (AID 743061).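 Note: 0% = DMSO with full reaction and 100% = DMSO wells lacking tRNA.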 The following applies: recombinant human mtMetRS, [3H]Met tRNA charging, at 1 µM, stronger effect = higher value. Put shortly: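 System: recombinant human mitochondrial methionyl-tRNA synthetase (MetRS); Buffer or medium: pH 8.0 reaction buffer containing 2.5 mM ATP; Controls: high DMSO, low without tRNA; Reagent: [3H]Met 240 nM plus bulk E. coli tRNA; Schedule: 15 min preincubation, 1 h reaction, room temperature; Measured by: scintillation counts of TCA-precipitated charged tRNA on filters.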
For the compound `COc1ccccc1NC(=O)Cn1cc(C(=O)C(=O)N2CCOCC2)c2ccccc21`, the inhibition (commonly the drop in the measured response relative to a control, in per cent) was -9.04%.
As for `CC(C)c1nc2ccc(C(=O)N(C)CCc3nc4ccc(F)cc4[nH]3)cc2o1`, the figure is -1.54%.
For `O=C(NCCc1nc2ccccc2[nH]1)c1ccc(Cl)c([N+](=O)[O-])c1`, the inhibition amounted to 2.97%.
`O=C(CC=NOCc1ccc([N+](=O)[O-])cc1)Nc1ccc(Cl)cc1`: the inhibition was -13%.
As to `Cc1cccc(C(=O)NCCc2nc3ccccc3n2CCOc2ccccc2)c1`, the inhibition amounted to 1.28%.
Consider `O=C(Cn1cc(C(=O)C(=O)N2CCOCC2)c2ccccc21)Nc1cccc(C(F)(F)F)c1`, for which the inhibition is -22.4%.
As for `O=C(NCc1nc2ccccc2[nH]1)C1=C[C@@H](c2ccc(Br)cc2)C[C@@H](OCCCCO)O1`, the inhibition is -9.46%.
The result for `O=C(C[C@H]1C(=O)N(Cc2ccccc2)C[C@@H]1c1ccc(Br)cc1)Nc1ccc(Br)cc1` reads -13%.
As for `O=C(CCC(=O)Nc1cccc([N+](=O)[O-])c1)NN=Cc1cccs1`, the figure is -28.9%; as for `CC(=O)N(CCc1ccccc1)C1CC(=O)N(c2ccc(Cl)cc2)C1=O` (stereo not given), -19.9%; as for `O=C1CC(NCCc2ccccc2)C(=O)N1c1ccc(Br)cc1` (stereo not given), -12.9%.
In the case of `O=C(NCc1nc2ccccc2[nH]1)C1=C[C@H](c2ccc(Br)cc2)C[C@H](OCc2ccc(CO)cc2)O1`, the inhibition turned out to be 0.59%.
`CC(=O)c1cn(CC(=O)Nc2cccc(C(F)(F)F)c2)c2ccccc12`: the inhibition was -20.4%.
As for `O=C(Cn1cnc2ccccc21)Nc1cccc([N+](=O)[O-])c1`, the figure is -15.4%; as for `Cc1ccc(C(=O)NCCc2nc3ccccc3[nH]2)cc1C`, 1.34%.
As for `Cc1ccc(NC(=O)CN(C)C(=O)CCSc2ccc(F)cc2)cc1`, the figure is -35.7%.
Turning to `O=C1CC(SCc2nc3ccccc3[nH]2)C(=O)N1c1cccc(Cl)c1` (stereo not given), the inhibition was -4.5%.
For `Cc1cc2cc(C(=O)N3CCCC(c4nc5ccccc5[nH]4)C3)ccc2o1` (stereo not given), the inhibition is -13.2%.
With `O=C(NCCc1nc2ccccc2[nH]1)c1c(F)cccc1F`, the inhibition turned out to be 0.56%.
With `CNC(=S)N(CCc1ccccc1)C1CC(=O)N(c2ccc(Br)cc2)C1=O` (stereo not given), the inhibition is 39%.
As to `Cn1c(CCNC(=O)c2ccc(Cl)cc2)nc2ccccc21`, the inhibition was found to be 11.6%.
The result for `CC(C)OCCCN1CC(=O)N2C(c3cccc([N+](=O)[O-])c3)c3[nH]c4ccccc4c3C[C@H]2C1=O` (stereo not given in full) reads -24.2%; that for `Cc1cccc2[nH]c(C3CCCN(C(=O)c4cccc5cccnc45)C3)nc12` (stereo not given), -4.24%; that for `CCC(=O)c1cn(CC(=O)Nc2cccc(C(F)(F)F)c2)c2ccccc12`, -18.3%.
As to `COc1ccc2[nH]c3nc(SCC(=O)Nc4ccc5c(c4)OCO5)nnc3c2c1`, the inhibition came to 14.3%.
In the case of `Cc1ccc(C(=O)NCCc2nc3ccccc3[nH]2)cc1[N+](=O)[O-]`, the inhibition came to 0.93%.
Take `COCCc1nc2ccc(C(=O)NCCc3nc4ccc(OC)cc4[nH]3)cc2o1`: the inhibition was -5.43%.
With `C[C@H](O)[C@@H]1C(=O)N2CCc3c([nH]c4ccccc34)[C@@H]2C[C@@H]1N(C)Cc1ccc2c(c1)OCO2`, the inhibition was -17.7%.
With `Clc1ccc(OCCSCc2nc3ccccc3[nH]2)cc1`, the inhibition is -20%.
Regarding `O=C(Cn1cc(C(=O)COc2ccccc2)c2ccccc21)Nc1cccc(C(F)(F)F)c1`, the inhibition was -22.6%.
With `O=C(Nc1ccc(F)c(Cl)c1)C1CC(=O)n2c(nc3ccccc32)N1` (stereo not given), the inhibition is -11.1% and -0.44%.
The result for `O=C(Cn1cc(C(=O)C(=O)N2CCOCC2)c2ccccc21)NCC1CCCO1` (stereo not given) reads -9.17%.
The result for `O=C(Cn1cc(C(=O)c2ccccc2)c2ccccc21)Nc1cccc(C(F)(F)F)c1` reads -2.29%.
For `Cc1cccc2[nH]c(CCN(C)C(=O)c3cccc(C4CCNC4)c3)nc12` (stereo not given), the inhibition is -6.15%.
In the case of `CCN(CC)C(=O)C(=O)c1cn(CC(=O)Nc2ccccc2OC)c2ccccc12`, the inhibition is -10.6%.
